Results reported in ChEMBL document CHEMBL1147025, “Synthesis of fluorescently tagged isoprenoid bisphosphonates that inhibit protein geranylgeranylation” (Bioorg Med Chem, 2007).
Calls of active or inactive are those of the source. The calls are words filed in the database; no cut-off is given here.

Experiments:
Settings in all cases: Homo sapiens
[1] = test system: K562; assay: Inhibition of GGPTase1 in K562 cells assessed as Rap1a geranylgeranylation after 24 hrs; assay type: cell-based
In short: (§1)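 K562 cells (5 × 10^6 per 5 mL; RPMI-1640, 10% heat-inactivated FBS, 37 °C, 5% CO2) treated 24 h with bisphosphonates diluted in water. Untreated cells served as negative control and 10 µM lovastatin as positive prenylation control. Western blotting used pan-Ras antibody (farnesylation), Rab6 antibody (GGPTase II), and an antibody recognising only unmodified Rap1a (GGPTase I).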

[2] = test system: K562; assay: Inhibition of Ras farnesylation in K562 cells by Western blot analysis after 24 hrs; assay type: functional, cell-based; in short: as §1
[3] = test system: K562; assay: Inhibition of DNA synthesis in K562 cells assessed as [3H]thymidine incorporation after 24 hrs; assay type: functional, cell-based
In short: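 K562 cells grown at 37 °C, 5% CO2 in RPMI-1640 with 10% heat-inactivated FBS. Cells at 2 × 10^5 per 200 µL exposed to bisphosphonates (diluted in water) for 24 h, pulsed with [3H]thymidine (0.04 µCi/well) for the last 2 h. Incorporation into DNA measured by liquid scintillation counting; IC50 for 24 h exposure.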

[4] = test system: K562; assay: Inhibition of GGPTase2 in K562 cells assessed as Rab6 geranylgeranylation after 24 hrs; assay type: cell-based; in short: as §1

Row | IC50 [3] | Compound | Activity [1] | Activity [2] | Activity [4]
1 | > 100 µM | CC(C)=CCC/C(C)=C/CC(C/C=C(\C)CNc1ccccc1C(=O)O)(P(=O)(O)O)P(=O)(O)O | Active | inactive | Active
2 | > 100 µM | CC(C)=CCC/C(C)=C/CC(C/C=C(\C)CC/C=C(\C)CNc1ccccc1C(=O)O)(P(=O)(O)O)P(=O)(O)O | Active | inactive | Active
3 | > 100 µM | C/C(=C\CC(P(=O)(O)O)P(=O)(O)O)CC/C=C(\C)CNc1ccccc1C(=O)O | inactive | inactive | inactive
